These results are taken from PMC4160279 (Journal of the American Chemical Society, 2014).

Where “and” joins values, the source holds several entries; their conditions need not be identical. Identical values can stand only once. A value given as a limit tells only on which side of the number the result lay.

Experiment [1] relates to NoV VA387 P dimer. The settings on record: reported values; cited from earlier work.
For another experiment, the target named is P dimer VA387 (Human calicivirus NLV/VA98387/1998, UniProt Q913Z3). The experiment can be described thus: Direct ESI-MS assay. It is filed as binding. The settings on record: n = 3. Put shortly: (§1)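 Recombinant P dimer (P domain residues 222–539, made in E. coli via a GST fusion system) was titrated with at least four initial oligosaccharide concentrations, in triplicate. Example mix: 12 μM dimer, 80 μM ligand, 4 μM reference protein. Bound/free abundance ratios were taken as solution ratios after nonspecific-binding correction. Ka,int was fitted assuming two independent, equivalent sites.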

For the next experiment, the target named is T1, P dimer VA115 (Human calicivirus NLV/VA98115/1998, UniProt Q91H12).
T1 sequence (Q91H12 227-545): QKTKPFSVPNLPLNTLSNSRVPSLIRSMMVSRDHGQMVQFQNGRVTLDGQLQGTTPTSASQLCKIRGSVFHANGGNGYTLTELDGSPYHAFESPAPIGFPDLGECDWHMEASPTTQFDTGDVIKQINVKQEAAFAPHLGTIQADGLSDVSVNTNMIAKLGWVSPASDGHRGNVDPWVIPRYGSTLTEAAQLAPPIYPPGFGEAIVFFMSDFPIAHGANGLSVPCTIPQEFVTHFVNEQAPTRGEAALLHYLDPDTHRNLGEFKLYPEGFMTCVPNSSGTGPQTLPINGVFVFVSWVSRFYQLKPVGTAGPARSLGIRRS
As to the kind of experiment: Direct ESI-MS assay. It counts as binding. The following applies: n = 3. In a few lines: as §1

For experiment [2], the system named is NoV VA387 P dimer. As to the kind of experiment: Direct ESI-MS assay, NoV VA387 P dimer. Further details: species or system human NoV VA387 (GII.4). The settings on record: intrinsic (per binding site) association constant; aqueous ammonium acetate (200 mM), pH 7, 25 °C. Put shortly: (§2)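 Recombinant P dimer, buffer-exchanged into ammonium acetate and quantified by UV, was mixed (e.g., 12 μM) with ganglioside oligosaccharide (e.g., 80 μM) and reference protein (4 μM). Nanoelectrospray in negative ion mode used capillary −0.8 kV, cone 60 V and source 60 °C. Runs covered ≥4 initial ligand concentrations in triplicate. Ka,int came from bound/free abundance ratios, corrected for nonspecific binding, with two equivalent sites.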

In experiment [3] the test system is NoV VA387 P particle. As to the kind of experiment: CaR-ESI-MS screening assay. The settings on record: P particle (3 μM) and 10 μM of GD1a or GD1b. It is filed as binding, human NoV VA387 (GII.4).
In a further experiment the test system is NoV VA115 P dimer. The experiment can be described thus: Direct ESI-MS assay, NoV VA115 P dimer. Set-up: species or system human NoV VA115 (GI.3). The following applies: intrinsic (per binding site) association constant; aqueous ammonium acetate (200 mM), pH 7, 25 °C. Put shortly:
as §2

The subject of experiment [4] is NoV VA387 P particle. As to the kind of experiment: Proxy protein ESI-MS method, VA387 P particle. It is filed as binding, human NoV VA387 (GII.4). The settings on record: aqueous ammonium acetate (160 mM), pH 7, 25 °C; Gal-3C as proxy protein. Put shortly:
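Gal-3C proxy (3.0 μM), ubiquitin reference (1.0 μM) and GM3 trisaccharide (40 μM) were mixed with VA387 P particle at 0–7.2 μM (0–172.8 μM monomer); the 24-mer came from E. coli. Positive-mode nanoESI. GM3-bound/free proxy ratio was measured after nonspecific-binding correction. Ka,int per site was derived from the ratio change using the known proxy association constant and binding-site concentration.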

For experiment [5], the target named is recombinant fragment of the C-terminus of human galectin-3 (Gal-3C) (Homo sapiens, UniProt P17931). The experiment can be described thus: ESI-MS binding of ligand to proxy protein Gal-3C. The following applies: association constant of proxy protein for the ligand.
A further experiment deals with NoV VA387 VLP. The experiment can be described thus: Proxy protein ESI-MS method, VA387 VLP. It counts as binding, human NoV VA387 (GII.4). The following applies: aqueous ammonium acetate (160 mM), pH 7, 25 °C; Gal-3C as proxy protein. Put shortly:
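VLPs were expressed from VA387 VP1 in Sf9 cells by recombinant baculovirus and purified on a sucrose gradient, then tested at 0–570 nM (0–102.6 μM monomer). Each mix held Gal-3C proxy (3.0 μM), ubiquitin reference (1.0 μM) and GM3 trisaccharide (40 μM). Positive-mode nanoESI. Ka,int per site came from the corrected proxy bound/free ratio versus VLP concentration, using the known proxy affinity.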

Chain of P dimer VA387 (Q913Z3 222-539): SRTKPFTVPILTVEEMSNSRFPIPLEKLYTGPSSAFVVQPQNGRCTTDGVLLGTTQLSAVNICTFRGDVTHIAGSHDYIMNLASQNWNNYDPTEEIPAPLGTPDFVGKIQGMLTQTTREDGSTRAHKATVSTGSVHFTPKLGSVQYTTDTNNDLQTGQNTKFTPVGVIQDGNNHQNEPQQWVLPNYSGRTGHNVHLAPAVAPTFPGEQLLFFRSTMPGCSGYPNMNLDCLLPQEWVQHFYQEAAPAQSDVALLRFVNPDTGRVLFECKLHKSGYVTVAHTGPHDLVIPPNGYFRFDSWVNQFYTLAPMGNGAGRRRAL
Chain of recombinant fragment of the C-terminus of human galectin-3 (Gal-3C) (P17931 118-248 limits assumed): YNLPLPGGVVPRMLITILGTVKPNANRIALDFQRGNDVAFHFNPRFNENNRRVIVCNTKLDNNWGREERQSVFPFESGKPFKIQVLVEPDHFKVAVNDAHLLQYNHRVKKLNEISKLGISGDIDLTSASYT

Regarding `CC(=O)N[C@H]1C(O)O[C@H](CO)[C@H](O)[C@@H]1O[C@@H]1O[C@H](CO)[C@H](O)[C@H](O[C@H]2O[C@H](CO)[C@H](O)[C@H](O)[C@H]2O)[C@H]1O[C@@H]1O[C@@H](C)[C@@H](O)[C@@H](O)[C@@H]1O` (some centres unmarked) [B3, B type 3 tetrasaccharide], the “intrinsic affinity (Ka,int) of HBGA ligands” value with NoV VA387 P dimer [1] is reported as 1500 ± 150 M^–1.
For `CC(=O)N[C@H]1[C@H](O[C@@H]2[C@H](O[C@]3(C(=O)O)C[C@H](O)[C@@H](NC(C)=O)[C@H]([C@H](O)[C@H](O)CO)O3)[C@@H](O)[C@H](O[C@H]3[C@H](O)[C@@H](O)C(O)O[C@@H]3CO)O[C@@H]2CO)O[C@H](CO)[C@H](O)[C@@H]1O[C@@H]1O[C@H](CO)[C@H](O)[C@H](O[C@]2(C(=O)O)C[C@H](O)[C@@H](NC(C)=O)[C@H]([C@H](O)[C@H](O)CO)O2)[C@H]1O` (some centres unmarked) [GD1a, GD1a ganglioside oligosaccharide (Neu5Aca2-3Galb1-3GalNAcb1-4(Neu5Aca2-3)Galb1-4Glc)], the values for the Kd on P dimer VA387 and at P dimer VA115 were > 10000 µM and 3120 µM, respectively.
On to `CC(=O)N[C@H]1[C@H](O[C@@H]2[C@H](O[C@]3(C(=O)O)C[C@H](O)[C@@H](NC(C)=O)[C@H]([C@H](O)[C@H](O)CO)O3)[C@@H](O)[C@H](O[C@H]3[C@H](O)[C@@H](O)C(O)O[C@@H]3CO)O[C@@H]2CO)O[C@H](CO)[C@H](O)[C@@H]1O[C@@H]1O[C@H](CO)[C@H](O)[C@H](O[C@]2(C(=O)O)C[C@H](O)[C@@H](NC(C)=O)[C@H]([C@H](O)[C@H](O)CO)O2)[C@H]1O` (some centres unmarked) [GD1a], for which, in the experiment on NoV VA387 P dimer [2], the “Ka,int P dimer VA387” value was <100 M^–1. The “binding to P particle, ligand tested alone” value with NoV VA387 P particle [3] is listed as “binds”. Also, the “Ka,int P dimer VA115” value in the experiment with NoV VA115 P dimer stood at 320 ± 90 M^–1.
On to `CC(=O)N[C@H]1[C@H](O[C@@H]2[C@H](O[C@]3(C(=O)O)C[C@H](O)[C@@H](NC(C)=O)[C@H]([C@H](O)[C@@H](CO)O[C@]4(C(=O)O)C[C@H](O)[C@@H](NC(C)=O)[C@H]([C@H](O)[C@H](O)CO)O4)O3)[C@@H](O)[C@H](O[C@H]3[C@H](O)[C@@H](O)C(O)O[C@@H]3CO)O[C@@H]2CO)O[C@H](CO)[C@H](O)[C@@H]1O` (some centres unmarked) [GD2, GD2 ganglioside oligosaccharide (GalNAcb1-4(Neu5Aca2-8Neu5Aca2-3)Galb1-4Glc)], for which the values for the Kd on P dimer VA387 and at P dimer VA115 were 6670 µM and 1430 µM, respectively.
Regarding `CC(=O)N[C@H]1[C@H]([C@H](O)[C@H](O)CO)O[C@@](O[C@H](CO)[C@@H](O)[C@@H]2O[C@@](O[C@H]3[C@@H](O)[C@@H](CO)O[C@@H](O[C@H]4[C@H](O)[C@@H](O)C(O)O[C@@H]4CO)[C@@H]3O)(C(=O)O)C[C@H](O)[C@H]2NC(C)=O)(C(=O)O)C[C@@H]1O` (some centres unmarked) [GD3, GD3 ganglioside oligosaccharide (Neu5Aca2-8Neu5Aca2-3Galb1-4Glc)], the values for the Kd at P dimer VA387 and at P dimer VA115 were 2940 µM and 2380 µM, respectively.
For `CC(=O)N[C@H]1[C@H](O[C@@H]2[C@H](O[C@]3(C(=O)O)C[C@H](O)[C@@H](NC(C)=O)[C@H]([C@H](O)[C@H](O)CO)O3)[C@@H](O)[C@H](O[C@H]3[C@H](O)[C@@H](O)C(O)O[C@@H]3CO)O[C@@H]2CO)O[C@H](CO)[C@H](O)[C@@H]1O[C@@H]1O[C@H](CO)[C@H](O)[C@H](O)[C@H]1O` (some centres unmarked) [GM1a, GM1a ganglioside oligosaccharide (Galb1-3GalNAcb1-4(Neu5Aca2-3)Galb1-4Glc)] the same measures were 2860 µM and 2500 µM.
For `CC(=O)N[C@H]1[C@H](O[C@@H]2[C@H](O)[C@@H](O)[C@H](O[C@H]3[C@H](O)[C@@H](O)C(O)O[C@@H]3CO)O[C@@H]2CO)O[C@H](CO)[C@H](O)[C@@H]1O[C@@H]1O[C@H](CO)[C@H](O)[C@H](O[C@]2(C(=O)O)C[C@H](O)[C@@H](NC(C)=O)[C@H]([C@H](O)[C@H](O)CO)O2)[C@H]1O` (some centres unmarked) [GM1b, GM1b ganglioside oligosaccharide (Neu5Aca2-3Galb1-3GalNAcb1-4Galb1-4Glc)] the same measures were 5560 µM and 2080 µM.
Regarding `CC(=O)N[C@H]1[C@H](O[C@@H]2[C@H](O[C@]3(C(=O)O)C[C@H](O)[C@@H](NC(C)=O)[C@H]([C@H](O)[C@H](O)CO)O3)[C@@H](O)[C@H](O[C@H]3[C@H](O)[C@@H](O)C(O)O[C@@H]3CO)O[C@@H]2CO)O[C@H](CO)[C@H](O)[C@@H]1O` (some centres unmarked) [GM2, GM2 ganglioside oligosaccharide (GalNAcb1-4(Neu5Aca2-3)Galb1-4Glc)], the Kd at P dimer VA387 was 2780 µM; on P dimer VA115, 1430 µM.
As to `CC(=O)N[C@H]1[C@H]([C@H](O)[C@H](O)CO)O[C@@](O[C@H]2[C@@H](O)[C@@H](CO)O[C@@H](O[C@H]3[C@H](O)[C@@H](O)C(O)O[C@@H]3CO)[C@@H]2O)(C(=O)O)C[C@@H]1O` (some centres unmarked) [GM3, GM3 ganglioside oligosaccharide (GM3 trisaccharide, Neu5Aca2-3Galb1-4Glc)], the Kd on P dimer VA387 is 667 µM; at P dimer VA115 it was 769 µM.
As for `CC(=O)N[C@H]1[C@H]([C@H](O)[C@H](O)CO)O[C@@](O[C@H]2[C@@H](O)[C@@H](CO)O[C@@H](O[C@H]3[C@H](O)[C@@H](O)C(O)O[C@@H]3CO)[C@@H]2O)(C(=O)O)C[C@@H]1O` (some centres unmarked) [GM3], in the experiment with NoV VA387 P dimer [2], the “Ka,int P dimer VA387” value is 1500 M^–1 and 1500 ± 150 M^–1. In addition, the “affinity (Ka,int) for VA387 P particle” value with NoV VA387 P particle [4] worked out at 2600 ± 200 M^–1. Moreover, the “affinity for Gal-3C” value in experiment [5] is given as “(1.20 ± 0.02) × 10^4 M^–1”. The “Ka,int P dimer VA115” value in the experiment with NoV VA115 P dimer is on record as 1300 ± 130 M^–1. In addition, in the experiment on NoV VA387 VLP, the “affinity (Ka,int) for VA387 VLP” value worked out at 5500 ± 600 M^–1.
For `CC(=O)N[C@H]1[C@H](O[C@@H]2[C@H](O[C@]3(C(=O)O)C[C@H](O)[C@@H](NC(C)=O)[C@H]([C@H](O)[C@@H](CO)O[C@]4(C(=O)O)C[C@H](O)[C@@H](NC(C)=O)[C@H]([C@H](O)[C@@H](CO)O[C@]5(C(=O)O)C[C@H](O)[C@@H](NC(C)=O)[C@H]([C@H](O)[C@H](O)CO)O5)O4)O3)[C@@H](O)[C@H](O[C@H]3[C@H](O)[C@@H](O)C(O)O[C@@H]3CO)O[C@@H]2CO)O[C@H](CO)[C@H](O)[C@@H]1O[C@@H]1O[C@H](CO)[C@H](O)[C@H](O)[C@H]1O` (some centres unmarked) [GT1c, GT1c ganglioside oligosaccharide (Galb1-3GalNAcb1-4(Neu5Aca2-8Neu5Aca2-8Neu5Aca2-3)Galb1-4Glc)], the “Ka,int” value is <100 M⁻¹ at P dimer VA387 and 260 ± 110 M⁻¹ on P dimer VA115.
`CC(=O)NC1C(OC2C(CO)OC(OC3C(CO)OC(O)C(O)C3O)C(O)C2OC2(C(=O)O)CC(O)C(NC(C)=O)C(C(O)C(CO)OC3(C(=O)O)CC(O)C(NC(C)=O)C(C(O)C(CO)OC4(C(=O)O)CC(O)C(NC(C)=O)C(C(O)C(O)CO)O4)O3)O2)OC(CO)C(O)C1O` (centres unmarked) [GT2, GT2 ganglioside oligosaccharide (GalNAcb1-4(Neu5Aca2-8Neu5Aca2-8Neu5Aca2-3)Galb1-4Glc)]: the figures for the Kd on P dimer VA387 and at P dimer VA115 were > 10000 µM and 4350 µM, respectively.
For `CC(=O)NC1C(O)CC(OC2C(O)C(OC3C(CO)OC(O)C(O)C3O)OC(CO)C2OC2OC(CO)C(O)C(OC3OC(CO)C(O)C(O)C3OC3OC(C)C(O)C(O)C3O)C2NC(C)=O)(C(=O)O)OC1C(O)C(O)CO` (centres unmarked) [fucosyl-GM1, fucosyl-GM1 ganglioside oligosaccharide (Fuc-GM1; Fuca1-2Galb1-3GalNAcb1-4(Neu5Aca2-3)Galb1-4Glc)] the same measures were 2170 µM and 1670 µM.

The term Kd denotes the concentration at which binding is half-saturated. Low readings indicate tighter binding, high ones weaker binding.
